Calls of active or inactive are those of the source. The rule behind the calls is not given here.

Experiment [1] addresses T1, Polyunsaturated fatty acid 5-lipoxygenase (Homo sapiens) (UniProt P09917).
T1 sequence (whole entry): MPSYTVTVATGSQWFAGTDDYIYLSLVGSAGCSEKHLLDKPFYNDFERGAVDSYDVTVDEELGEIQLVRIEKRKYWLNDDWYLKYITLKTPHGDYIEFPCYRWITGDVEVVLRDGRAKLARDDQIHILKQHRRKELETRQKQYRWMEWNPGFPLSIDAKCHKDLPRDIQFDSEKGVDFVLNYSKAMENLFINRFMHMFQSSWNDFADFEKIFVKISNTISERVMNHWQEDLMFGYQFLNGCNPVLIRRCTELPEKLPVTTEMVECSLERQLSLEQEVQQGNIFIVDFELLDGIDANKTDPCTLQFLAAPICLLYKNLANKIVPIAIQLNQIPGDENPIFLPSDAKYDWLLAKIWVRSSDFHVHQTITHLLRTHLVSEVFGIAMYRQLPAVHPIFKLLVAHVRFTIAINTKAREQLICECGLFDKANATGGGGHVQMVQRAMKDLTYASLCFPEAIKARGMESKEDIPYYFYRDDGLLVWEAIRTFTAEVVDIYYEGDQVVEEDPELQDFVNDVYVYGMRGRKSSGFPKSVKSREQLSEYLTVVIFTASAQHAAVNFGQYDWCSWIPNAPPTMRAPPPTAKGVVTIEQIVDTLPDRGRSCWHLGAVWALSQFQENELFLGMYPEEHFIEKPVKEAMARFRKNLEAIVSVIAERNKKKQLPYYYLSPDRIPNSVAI
Nature of the experiment: Inhibition of 5-lipoxygenase in human intact polymorphonuclear leukocytes assessed as suppression of A23187-induced product formation at 1 uM. Details: scale not given: the % may be the effect or the level left. The method, boiled down:
(§1)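 Human PMNL were isolated from donor venous blood by dextran sedimentation, Nycoprep centrifugation and hypotonic lysis. 5 × 10^6 cells in 1 mL PBS pH 7.4 with 1 mg/mL glucose and 1 mM CaCl2 were preincubated 15 min at RT. Stimulation was with 2.5 µM A23187 plus 20 µM AA for 10 min at 37 °C. Methanol stop, PGB1 internal standard, HPLC of LTB4, its all-trans isomers and 5-H(P)ETE.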

Experiment [2] has as its target T1, Polyunsaturated fatty acid 5-lipoxygenase (Homo sapiens). The experiment in a line: Inhibition of 5-lipoxygenase in human intact polymorphonuclear leukocytes assessed as suppression of A23187-induced product formation at 10 uM. Details: scale not given: the % may be the effect or the level left. The essentials: as §1
Experiment [3] deals with T2, Polyunsaturated fatty acid 5-lipoxygenase (Homo sapiens, UniProt P09917).
T2 sequence (P09917 whole entry): T1 sequence (whole entry)
The experiment in a line: Inhibition of 5-lipoxygenase in human intact polymorphonuclear leukocytes assessed as suppression of A23187-induced product formation. The essentials: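 Same PMNL assay: 15 min RT preincubation, then 2.5 µM A23187 plus 20 µM exogenous AA for 10 min at 37 °C. HPLC read-out as ng 5-LO products per 10^6 cells. IC50 approximated by linear interpolation around 50% activity from 4-5 concentrations; mean ± SE, n = 3-5.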

Experiment [4] has as its target T1, Polyunsaturated fatty acid 5-lipoxygenase (Homo sapiens). Nature of the experiment: Inhibition of human recombinant 5-lipoxygenase expressed in Escherichia coli MV1190 assessed as suppression of CaCl2/arachidonic acid-induced product formation at 30 uM. Details: scale not given: the % may be the effect or the level left.
Experiment [5] shares this target. The experiment in a line: Inhibition of human recombinant 5-lipoxygenase expressed in Escherichia coli MV1190 assessed as suppression of CaCl2/arachidonic acid-induced product formation at 1 uM. Details: scale not given: the % may be the effect or the level left.
The target of experiment [6] is T2, Polyunsaturated fatty acid 5-lipoxygenase. Nature of the experiment: Inhibition of human recombinant 5-lipoxygenase expressed in Escherichia coli MV1190 assessed as suppression of CaCl2/arachidonic acid-induced product formation.

For `CCCCCCC(Sc1nc(Cl)cc(Nc2cccc(C)c2C)n1)C(=O)O` (configuration not stated), the values for the Activity in experiment [1] and in experiment [2] were 64.3% and 28.9%, respectively. The IC50 in experiment [3] is 4100 nM.

In the case of `CCCCCCC(Sc1nc(Cl)cc(Oc2ccc3ncccc3c2)n1)C(=O)O` (configuration not stated), the Activity in experiment [1] came to 91.4%; in experiment [4] it was 72.6%; in experiment [2], 10.7%; in experiment [5] it was 93.7%.

As to `O=C(O)CSc1nc(Cl)cc(Nc2cccc3c2CCC3)n1`, the Activity in experiment [1] was 71.1%; in experiment [2], 14.5%. The IC50 in experiment [3] turned out to be 3900 nM.

Turning to `CCOC(=O)CSc1nc(Cl)cc(Oc2ccc3ncccc3c2)n1`, the result in experiment [1] was inactive. Moreover, the Activity in experiment [2] was determined as 77.6%.

`Cc1cccc(Nc2cc(Cl)nc(SC(C)C(=O)O)n2)c1C` (configuration not stated): the result in experiment [1] and in experiment [2] was inactive.

For `CCOC(=O)C(C)Sc1nc(Cl)cc(Nc2cccc(C)c2C)n1` (configuration not stated), in experiment [1], the outcome was inactive. Also, the Activity in experiment [2] stood at 22.8%.

As to `CCCCCCC(Sc1nc(Cl)cc(Nc2ccc3ncccc3c2)n1)C(=O)OCC` (configuration not stated), the Activity in experiment [1] turned out to be 27.9%; in experiment [4], 43.8%; in experiment [2], 4%; in experiment [5] it was 68.2%. In addition, the IC50 in experiment [6] stood at 19000 nM; in experiment [3], 600 nM.

As for `Cc1cccc(Nc2cc(Cl)nc(SCC(=O)O)n2)c1C`, the outcome in experiment [1] and in experiment [2] was inactive.

With `O=C(O)CSc1nc(Cl)cc(Oc2ccc3ncccc3c2)n1`, the result in experiment [1] and in experiment [2] was inactive.

With `O=C(O)CSc1nc(Cl)cc(Nc2ccc3ncccc3c2)n1`, the result in experiment [1] and in experiment [2] was inactive.

Take `CCCCC(Sc1nc(Cl)cc(Nc2ccc3ncccc3c2)n1)C(=O)OCC` (configuration not stated): the Activity in experiment [1] was 51.8%; in experiment [2], 1.6%. In addition, the IC50 in experiment [3] amounted to 1100 nM.

With `CCCCCCC(Sc1nc(Cl)cc(NCc2ccc3ncccc3c2)n1)C(=O)OCC` (configuration not stated), the Activity was found to be 57.4% in experiment [1], 56% in experiment [4], 11.4% in experiment [2] and 70.7% in experiment [5]. The figures for the IC50 in experiment [6] and in experiment [3] were 37000 nM and 1400 nM, respectively.

With `CCOC(=O)CSc1nc(Cl)cc(OCc2ccc3ncccc3c2)n1`, the Activity amounted to 80% in experiment [1] and 3.9% in experiment [2].

Consider `CCCCCCC(Sc1nc(Cl)cc(Nc2ccc3ncccc3c2)n1)C(=O)O` (configuration not stated), for which, in experiment [1], the outcome was inactive. The Activity worked out at 52.7% in experiment [4], 20.1% in experiment [2] and 95.4% in experiment [5]. The IC50 in experiment [6] amounted to 34000 nM.

Regarding `CCOC(=O)C(Sc1nc(Cl)cc(Nc2ccc3ncccc3c2)n1)c1ccccc1` (configuration not stated), the Activity in experiment [1] was determined as 52.7%; in experiment [2], 3.5%. In experiment [3], the IC50 turned out to be 1200 nM.

Regarding `CCOC(=O)CSc1nc(Cl)cc(Nc2cccc(C)c2C)n1`, the figures for the Activity in experiment [1] and in experiment [2] were 76.9% and 77.7%, respectively.

For the molecule `CCOC(=O)CSc1nc(Cl)cc(Nc2cccc3c2CCC3)n1`, the Activity was found to be 65.2% in experiment [1] and 8.9% in experiment [2]. Also, in experiment [3], the IC50 worked out at 3200 nM.

Regarding `CCCCCCC(Sc1nc(Cl)cc(NCc2ccc3ncccc3c2)n1)C(=O)O` (configuration not stated), the Activity came out at 87.6% in experiment [1], 51% in experiment [4], 26.7% in experiment [2] and 95.6% in experiment [5]. In addition, in experiment [6], the IC50 is 31000 nM.

On to `CCCCC(Sc1nc(Cl)cc(Nc2ccc3ncccc3c2)n1)C(=O)O` (configuration not stated), for which the result in experiment [1] was inactive. Further, the Activity in experiment [2] amounted to 50%.

For the molecule `CCOC(=O)CSc1nc(Cl)cc(Nc2ccc3ncccc3c2)n1`, the Activity in experiment [1] amounted to 86.3%; in experiment [2], 12.3%. Further, the IC50 in experiment [3] worked out at 2600 nM.

Regarding `CCOC(=O)C(Sc1nc(Cl)cc(Nc2cccc(C)c2C)n1)c1ccccc1` (configuration not stated), the Activity in experiment [1] amounted to 53.1%; in experiment [2], 18.7%. For the same molecule, in experiment [3], the IC50 stood at 1800 nM.

As to `CCCCCCC(Sc1nc(Cl)cc(Oc2ccc3ncccc3c2)n1)C(=O)OCC` (configuration not stated), the Activity in experiment [1] was found to be 67.4%; in experiment [4], 59.2%; in experiment [2], 4.5%; in experiment [5], 79.1%. In addition, the IC50 in experiment [3] worked out at 1700 nM.

As to `Cc1cccc(Nc2cc(Cl)nc(SC(C(=O)O)c3ccccc3)n2)c1C` (configuration not stated), the outcome in experiment [1] and in experiment [2] was inactive.

Take `O=C(O)C(Sc1nc(Cl)cc(Nc2ccc3ncccc3c2)n1)c1ccccc1` (configuration not stated): in experiment [1], the outcome was inactive. Besides, the Activity in experiment [2] came to 69.1%.

On to `CC(Sc1nc(Cl)cc(Nc2ccc3ncccc3c2)n1)C(=O)O` (configuration not stated), for which the outcome in experiment [1] and in experiment [2] was inactive.

Take `CC(=O)N(O)C/C=C/c1cccc(Oc2ccccc2)c1`: the Activity came out at 3.3% in experiment [1] and 10.8% in experiment [5].

Consider `CCCCCCC(Sc1nc(Cl)cc(Nc2cccc(C)c2C)n1)C(=O)OCC` (configuration not stated), for which the Activity in experiment [1] stood at 84.9%; in experiment [2], 30.5%.

As for `CCOC(=O)C(C)Sc1nc(Cl)cc(Nc2ccc3ncccc3c2)n1` (configuration not stated), the outcome in experiment [1] was inactive. In addition, the Activity in experiment [2] is 12%.

As a reminder, the IC50 is the concentration needed to halve the response being measured.

For the origin of these results see ChEMBL document CHEMBL1140046, “Novel and potent inhibitors of 5-lipoxygenase product synthesis based on the structure of pirinixic acid” (J Med Chem, 2008).
